CR mimetic SO = reduction of superoxide in aged yeast, primary screen, HTS. 330,000 compounds, 0.18% hits. AID 2690, 2010. superoxide response (% of plate mean), % at 10 µM. S. cerevisiae aged cells, superoxide DHE fluorescence; active compounds read low;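 active = superoxide response under a set limit, about three screen SD below normal, cut at about 65% in these data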;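 also: yeast aged for seven days with compound at 30 °C before DHE staining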
SMARCA2 act = SMARCA2 (BRM) function activators, primary screen, cell-based, luminescence, high throughput; MG213 cells, MMTV-luciferase reporter, dexamethasone, overnight; activation, % at 9.1 µM; 370,000 compounds, 1% hits; in the data active = activation above about 7.8%
Lipid droplet = inhibitors of hepatocyte lipid droplet formation, primary screen, imaging, high-throughput imaging, BODIPY stain; AML12 mouse hepatocytes, oleate lipid droplets; inhibition, % at 6.5 µM; 240,000 compounds, 0.4% hits; AID 1656, 2009;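 active = lipid droplet intensity inhibited by at least 50%, with more than 500 cells counted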
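System: AML12 hepatocytes (mouse). Probe or stimulus: oleic acid at 100 µM to induce lipid droplet formation. Times: overnight treatment with compound plus oleate. Detection: Image-based BODIPY and DAPI two-channel analysis. Evaluation: percent inhibition of filter-corrected integrated lipid droplet intensity per well.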
SR-BI HDL uptake = inhibitors of SR-BI mediated HDL lipid uptake, primary screen, ldlA[mSR-BI] cells, fluorescence, single point | ldlA[mSR-BI] CHO cells, DiI-HDL uptake fluorescence, 3 h | 320,000 compounds, 0.96% hits | inhibition, % at 12.5 µM | AID 488896, 2010;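 active = mean replicate inhibition of at least 70% and a set share of replicates each scoring 70 or more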
Target sequence (Q61009 whole entry, looked up): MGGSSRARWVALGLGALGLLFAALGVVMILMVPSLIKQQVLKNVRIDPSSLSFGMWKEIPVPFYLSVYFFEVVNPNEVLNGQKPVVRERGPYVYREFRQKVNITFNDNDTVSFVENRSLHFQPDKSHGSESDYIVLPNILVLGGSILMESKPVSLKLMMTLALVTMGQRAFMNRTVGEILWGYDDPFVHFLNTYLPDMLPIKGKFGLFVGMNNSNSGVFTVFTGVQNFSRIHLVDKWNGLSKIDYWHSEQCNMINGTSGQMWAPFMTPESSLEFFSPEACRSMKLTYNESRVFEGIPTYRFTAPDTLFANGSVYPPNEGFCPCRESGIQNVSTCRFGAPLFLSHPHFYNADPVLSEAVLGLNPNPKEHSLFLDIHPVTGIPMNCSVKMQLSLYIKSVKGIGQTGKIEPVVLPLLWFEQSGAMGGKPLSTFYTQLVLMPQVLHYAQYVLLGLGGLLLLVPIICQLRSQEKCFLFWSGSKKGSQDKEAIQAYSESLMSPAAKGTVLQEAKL
SR-BI uptake up = activators of SR-BI mediated DiI-HDL uptake, primary screen, ldlA[mSR-BI] CHO cells, DiI fluorescence | 3 h; 100 = double the neutral-control signal | activation, % at 12.5 µM | 320,000 compounds, 0.096% hits | AID 504775, 2011;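 active = mean replicate activation of at least 60% and every replicate at or above 60%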
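Assay system: LDL receptor-deficient CHO ldlA cells overexpressing murine SR-BI / Medium: BSA-supplemented, HEPES-buffered Ham's F12, pH 7.4 / Probe or stimulus: DiI-labelled HDL at 10 µg/mL final / Timing: compound with DiI-HDL co-incubation, 3 h at 37 °C / Technique: bottom-read cell fluorescence after medium removal, ex 550/em 595 nm / Measure: HDL uptake via cellular fluorescence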
AHR act = AHR activators, primary screen, cell-based, luminescence, luciferase reporter, human; AHR-responsive luciferase reporter cells; activation, % at 5 µM; 320,000 compounds, 2.5% hits; Aryl hydrocarbon receptor (Homo sapiens), P35869; in the data active = activation above about 47%
Hits are given with their value; - = inactive; . = no result shown. The list is not random: actives were taken first. Their share in the collection is about 4.3%.

SMILES | CR mimetic SO | SMARCA2 act | Lipid droplet | SR-BI HDL uptake | SR-BI uptake up | AHR act
O=C(Nc1ccc2c(c1)OCO2)c1ccc(Br)o1 | - | - | - | - | - | 129.1
N=C1c2ccccc2CN1NC(=O)CC12CC3CC(CC(C3)C1)C2 | 56 | - | - | - | - | -
C[C@@H]1CCCN1c1cccc2c1S(=O)(=O)N1CC[C@@H](C1)O2 | . | - | . | . | . | .
O=C(N1CCOCC1)N1CC[C@H]2[C@H](CCCN2Cc2ccccc2)C1 | . | - | . | . | . | .
Nc1[nH]c(C(=O)c2ccc(Cl)cc2)c(-c2ccc(Br)cc2)c1C(=O)c1c[nH]c2ccc(F)cc12 | . | - | . | . | . | .
O=C(CSc1nc2ccccc2o1)NN=C/C=C/c1ccccc1 | . | - | . | . | . | .
Cc1cc(=O)oc2c(C(=O)/C=C\c3cccs3)c(O)ccc12 | - | - | - | - | - | 73
Cc1ccc(-c2cc(-c3nnc(SCC(=O)N4c5ccccc5Sc5ccccc54)n3N)[nH]n2)cc1 | . | - | . | . | . | .
CCC(Sc1nc2n[nH]c(C)c2c(=N)n1-c1ccc(C)c(Cl)c1)C(=O)N1CCOCC1 (configuration not stated) | - | . | - | . | . | -
CC(=O)N/N=C(\C)c1ccc2c(c1)OCCO2 | - | - | - | - | - | -
CN(Cc1ccco1)C(=O)c1cccc2c1C(=O)N(Cc1cccnc1)C2 | . | - | . | . | . | .
C=CCOC(=O)C(C#N)c1nc2ccccc2nc1N1CCN(Cc2ccccc2)CC1 (configuration not stated) | - | - | - | 84.4 | - | -
Cc1ccc(Nc2nc(-c3sc(NC(=O)c4ccco4)nc3C)cs2)cc1 | - | - | - | - | - | 58
COC(=O)[C@]12C[C@H](CC(=O)N3CCC(c4ccccc4)CC3)C(=O)N(Cc3ccc(Cl)cc3Cl)C1=C[C@H](COCc1ccccc1)O[C@@H]2C | . | - | . | . | . | .
COc1cccc(CNC(=O)CSc2nc3ccc(C)cc3[nH]2)c1 | - | - | . | - | - | 53
O=C(CNS(=O)(=O)c1ccc(Br)s1)N1CCN(c2ccccn2)CC1 | . | - | . | . | . | .
Cc1nn(-c2ccccc2)c(N2CCCC2)c1/C=N/NC(=O)c1cc(-c2ccccc2)nc2ccccc12 | - | - | - | 88.3 | - | -
CC(/C=C/c1ccc2c(c1)OCO2)=N/NC(=O)CNc1ccc(C)cc1 | - | - | . | - | - | 97.3
O=C1C(Cl)=C(NCCc2ccccc2)C(=O)c2ccccc21 | . | - | . | - | - | .
Cc1cc(Br)cn2c(Cc3ccccc3C(F)(F)F)c(-c3cccc(Cl)c3)nc12 | . | - | . | . | . | .
COc1ccc(C2=NC(CO)(CO)CO2)cc1 | - | - | - | - | - | -
Cc1cc2oc(=O)cc(-c3ccccc3)c2c(C)c1-c1ccc(CO)cc1 | - | - | . | 75 | - | .
CCn1ncc(Br)c1C(=O)Nc1sc2c(c1C(N)=O)CCC2 | - | - | - | - | - | 49
NC(=S)n1[nH]c(-c2ccc([N+](=O)[O-])cc2)c(N=Nc2ccc(Cl)cc2)c1=O | . | . | - | 104 | - | .
O=C(N/N=C/c1cc2cc3c(cc2nc1Cl)OCO3)c1ccncc1 | - | - | - | - | - | 64
SMILES | CR mimetic SO | SMARCA2 act | Lipid droplet | SR-BI HDL uptake | SR-BI uptake up | AHR act
O=C(NCCc1c[nH]c2ccccc12)c1cc(Cl)c2c(c1)OCO2 | - | - | - | . | . | 47.8
Cc1ccc(-c2nc3ccccc3[nH]2)s1 | - | - | - | - | - | 54.9
COCc1cc(C)nc2sc(C(=O)OC(C)C)c(N)c12 | - | - | - | - | - | 72
CCN(CC)c1ncnc2c1[nH]c1ccccc12 | - | - | - | - | - | 64.6
COc1ccccc1NC(=O)Nc1nnc(C(C)c2ccccc2)s1 (configuration not stated) | - | - | - | - | - | -
Cc1ccc(C(=O)C2CCN(CC(=O)N3CCCC3)CC2)cc1 | . | - | . | . | . | .
Cc1cccc(Nc2ncnc3onc(-c4cccc(Cl)c4)c23)c1 | - | - | - | - | - | -
COC(=O)CC[C@@H](/C=C/C(=O)OC(C)(C)C)Sc1ccc(C(C)(C)C)cc1 | . | - | . | . | . | .
COCCn1c(-c2ccccc2)csc1=Nc1cccnc1 | - | - | - | - | - | -

Compound activity (PubChem)
